In paper PMC4716659 (European journal of medicinal chemistry, 2015):
≈ marks a conversion by molar mass, not a printed value. Entries after “also recorded” stand apart in the source; their conditions may differ.

How the values were obtained:
[1] = system: S. aureus VRS1 (VRSA); assay: MBC, plating onto TSA; type: cell-based, Staphylococcus aureus; conditions: Staphylococcus aureus, VRSA
[2] = system: S. aureus NRS19 (VISA); assay: MIC, broth microdilution; type: cell-based, Staphylococcus aureus; conditions: Staphylococcus aureus, NRS19|VISA
[3] = system: three VRSA strains; assay: MIC against VRSA strains; type: cell-based; conditions: Staphylococcus aureus
[4] = system: S. aureus VRS5 (VRSA); assay: MIC, broth microdilution; type: cell-based, Staphylococcus aureus; conditions: Staphylococcus aureus, VRSA
[5] = system: S. aureus NRS107 (MRSA); assay: MIC, broth microdilution; type: cell-based, Staphylococcus aureus; conditions: Staphylococcus aureus, MRSA|NRS107
[6] = system: S. aureus VRS5 (VRSA); assay: MBC, plating onto TSA; type: cell-based, Staphylococcus aureus; conditions: Staphylococcus aureus, VRSA
[7] = system: S. aureus NRS119 (MRSA); assay: MIC, broth microdilution; type: cell-based, Staphylococcus aureus; conditions: Staphylococcus aureus, MRSA|NRS119
[8] = system: methicillin-resistant Staphylococcus aureus (MRSA) ATCC 43300; assay: MIC, broth microdilution; type: cell-based; conditions: Staphylococcus aureus, ATCC43300|MRSA, MRSA ATCC 43300
[9] = system: S. aureus VRS4 (VRSA); assay: MIC, broth microdilution; type: cell-based, Staphylococcus aureus; conditions: Staphylococcus aureus, VRSA
[10] = system: S. aureus USA500 (MRSA); assay: MBC, plating onto TSA; type: cell-based, Staphylococcus aureus; conditions: Staphylococcus aureus, MRSA|USA500
[11] = system: S. aureus NRS1 (VISA); assay: MIC, broth microdilution; type: cell-based, Staphylococcus aureus; conditions: Staphylococcus aureus, NRS1|VISA
[12] = system: S. aureus NRS1 (VISA); assay: MBC, plating onto TSA; type: cell-based, Staphylococcus aureus; conditions: Staphylococcus aureus, NRS1|VISA
[13] = system: human embryonic kidney (HEK293) cell line; assay: In vitro cytotoxicity, MTS assay; conditions: 40 μg/mL
[14] = system: S. aureus NRS194 (MRSA); assay: MIC, broth microdilution; type: cell-based, Staphylococcus aureus; conditions: Staphylococcus aureus, MRSA|NRS194
[15] = system: S. aureus USA300 (MRSA); assay: MIC, broth microdilution; type: cell-based, Staphylococcus aureus; conditions: Staphylococcus aureus, MRSA|USA300
[16] = system: S. aureus VRS1 (VRSA); assay: MIC, broth microdilution; type: cell-based, Staphylococcus aureus; conditions: Staphylococcus aureus, VRSA
[17] = system: S. aureus USA500 (MRSA); assay: MIC, broth microdilution; type: cell-based, Staphylococcus aureus; conditions: Staphylococcus aureus, MRSA|USA500
[18] = system: S. aureus ATCC 43300 (MRSA); assay: MBC, plating onto TSA; type: cell-based, Staphylococcus aureus; conditions: Staphylococcus aureus, ATCC43300|MRSA
[19] = system: S. aureus NRS19 (VISA); assay: MBC, plating onto TSA; type: cell-based, Staphylococcus aureus; conditions: Staphylococcus aureus, NRS19|VISA
[20] = system: S. aureus NRS194 (MRSA); assay: MBC, plating onto TSA; type: cell-based, Staphylococcus aureus; conditions: Staphylococcus aureus, MRSA|NRS194
[21] = system: S. aureus USA300 (MRSA); assay: MBC, plating onto TSA; type: cell-based, Staphylococcus aureus; conditions: Staphylococcus aureus, MRSA|USA300
[22] = system: S. aureus VRS4 (VRSA); assay: MBC, plating onto TSA; type: cell-based, Staphylococcus aureus; conditions: Staphylococcus aureus, VRSA
[23] = system: S. aureus NRS37 (VISA); assay: MIC, broth microdilution; type: cell-based, Staphylococcus aureus; conditions: Staphylococcus aureus, NRS37|VISA
[24] = system: S. aureus USA 400 (MRSA); assay: MIC, broth microdilution; type: cell-based, Staphylococcus aureus; conditions: Staphylococcus aureus, MRSA|USA400
[25] = system: S. aureus USA 400 (MRSA); assay: MBC, plating onto TSA; type: cell-based, Staphylococcus aureus; conditions: Staphylococcus aureus, MRSA|USA400
[26] = system: S. aureus NRS119 (MRSA); assay: MBC, plating onto TSA; type: cell-based, Staphylococcus aureus; conditions: Staphylococcus aureus, MRSA|NRS119
[27] = system: S. aureus NRS107 (MRSA); assay: MBC, plating onto TSA; type: cell-based, Staphylococcus aureus; conditions: Staphylococcus aureus, MRSA|NRS107
[28] = system: S. aureus NRS37 (VISA); assay: MBC, plating onto TSA; type: cell-based, Staphylococcus aureus; conditions: Staphylococcus aureus, NRS37|VISA
[29] = system: two VISA isolates; assay: MIC against VISA isolates; type: cell-based; conditions: Staphylococcus aureus
[30] = system: MRSA USA300; assay: Time-kill analysis; type: cell-based, Staphylococcus aureus; conditions: MRSA USA300, 3 × MIC, 37 °C
In short: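 Late-log-phase cells diluted to ~1 × 10^8 CFU/mL in MHB and exposed to test compound or vancomycin in triplicate at 37 °C. 20 μL samples taken at 0, 2, 4, 6, 8, 10, 12 and 24 h, serially diluted in PBS, and plated on TSA. Plates incubated 18–20 h at 37 °C, then viable CFU/mL counted. Data given as mean ± standard deviation.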

Row | SMILES | MBC [1] [µg/mL] | MIC [2] [µg/mL] | MIC [4] [µg/mL] | MIC [5] [µg/mL] | MBC [6] [µg/mL] | MIC [7] [µg/mL] | MIC [8] [µg/mL] | MIC [9] [µg/mL] | MBC [10] [µg/mL] | MIC [11] [µg/mL] | MBC [12] [µg/mL] | toxicity to mammalian cells (MTS assay) [13] | MIC [14] [µg/mL] | MIC [15] [µg/mL] | MIC [16] [µg/mL] | MIC [17] [µg/mL] | MBC [18] [µg/mL] | MBC [19] [µg/mL] | MBC [20] [µg/mL] | MBC [21] [µg/mL] | further results
1 | [H]/N=C(\N)NN=C(C)c1sc(-c2ccc(-c3ccc(C(F)(F)F)cc3)cc2)nc1C [22c, (E)-2-(1-(4-Methyl-2-(4′-(trifluoromethyl)-[1,1′-biphenyl]-4-yl)thiazol-5-yl)ethylidene)hydrazinecarboximidamide] | 6.7 (≈ 16 µM) | 3.3 (≈ 7.9 µM) | 6.7 (≈ 16 µM) | 3.3 (≈ 7.9 µM) | 6.7 (≈ 16 µM) | 6.7 (≈ 16 µM) | 3.3 (≈ 7.9 µM) | 6.7 (≈ 16 µM) | 3.3 (≈ 7.9 µM) | 3.3 (≈ 7.9 µM) | 3.3 (≈ 7.9 µM) | toxic | 6.7 (≈ 16 µM) | 6.7 (≈ 16 µM) | 6.7 (≈ 16 µM) | 3.3 (≈ 7.9 µM) | 3.3 (≈ 7.9 µM) | 3.3 (≈ 7.9 µM) | 13.3 (≈ 31.9 µM) | 6.7 (≈ 16 µM) | MIC [3]: 6.7 µg/mL (≈ 16 µM); MBC [22]: 6.7 µg/mL (≈ 16 µM); MIC [23]: 3.3 µg/mL (≈ 7.9 µM); MIC [24]: 6.7 µg/mL (≈ 16 µM); MBC [25]: 13.3 µg/mL (≈ 31.9 µM); MBC [26]: 6.7 µg/mL (≈ 16 µM); MBC [27]: 6.7 µg/mL (≈ 16 µM); MBC [28]: 3.3 µg/mL (≈ 7.9 µM)
2 | [H]/N=C(\N)NN=C(C)c1sc(-c2ccc(-c3cccc4ccccc34)cc2)nc1C [compound 25, (E)-2-(1-(4-Methyl-2-(4-(naphthalen-1-yl)phenyl)thiazol-5-yl)ethylidene)hydrazinecarboximidamide] | 3.2 (≈ 8.01 µM) | 1.6 (≈ 4 µM) | 3.2 (≈ 8.01 µM) | 1.6 (≈ 4 µM) | 3.2 (≈ 8.01 µM) | 1.6 (≈ 4 µM) | 1.6 (≈ 4 µM) | 3.2 (≈ 8.01 µM) | 3.2 (≈ 8.01 µM) | 1.6 (≈ 4 µM) | 1.6 (≈ 4 µM) | not toxic; also recorded: improved toxicity profile | 1.6 (≈ 4 µM) | 1.6 (≈ 4 µM) | 3.2 (≈ 8.01 µM) | 1.6 (≈ 4 µM) | 1.6 (≈ 4 µM) | 1.6 (≈ 4 µM) | 1.6 (≈ 4 µM) | 1.6 (≈ 4 µM) | MBC [22]: 3.2 µg/mL (≈ 8.01 µM); MIC [29]: 1.6 µg/mL (≈ 4 µM); MIC [23]: 1.6 µg/mL (≈ 4 µM); MIC [24]: 1.6 µg/mL (≈ 4 µM); MBC [25]: 1.6 µg/mL (≈ 4 µM); MBC [26]: 1.6 µg/mL (≈ 4 µM); time to completely eradicate MRSA growth [30]: 10 h; MBC [27]: 1.6 µg/mL (≈ 4 µM); MBC [28]: 1.6 µg/mL (≈ 4 µM)
